# Experimental data collected from several papers.
# Lines come from different studies, so protocols differ.
# Action: inhibitor
# rep main protease: Replicase polyprotein 1ab, main protease (rep, Severe acute respiratory syndrome coronavirus 2, UniProt P0DTD1)
# rep papain-like protease: Replicase polyprotein 1ab, papain-like protease (rep, Severe acute respiratory syndrome coronavirus 2, UniProt P0DTD1)
Compound,target,assay,system,conditions,inhibition
COc1cc(C)cc2c1C(=O)C=CC2=O,rep main protease,enzyme activity,,0.1 µM,-4.4%
CC1(C)C=Cc2c(ccc3c2OC[C@@H](c2ccc(O)cc2O)C3)O1,rep main protease,enzyme activity,,8 µM,17.4%
C/N=c1\nc(-c2ccccc2)n(-c2ccccc2)s1,rep main protease,enzyme activity,,0.1 µM,16.4%
CCc1ccc(NC(=O)c2cc3c(=O)n4ccccc4nc3n2C)cc1,rep main protease,enzyme activity,,10 µM,28%
Cc1cc(OCc2ccccc2)c2c(c1)C(=O)C=CC2=O,rep main protease,enzyme activity,,10 µM,96.4%
Cc1cccc2cc(/C=N\c3ccc(-c4nc5ccccc5[nH]4)cc3)c(Cl)nc12,rep papain-like protease,enzyme activity,,100 µM,44.9%
Oc1ccc(/C=C/c2cc(O)cc(O)c2)cc1,rep main protease,"enzyme activity, FRET",,"10 µM, 10 min",> 50%
CCOC(=O)C(Cc1c[nH]c2ccccc12)NC(=O)CCC(=O)Nc1ccc(S(N)(=O)=O)cc1 (stereo not drawn),rep main protease,enzyme activity,,100 µg/mL,0%
O=C1C=CC(=O)c2ccccc21,rep main protease,enzyme activity,,0.1 µM,25%
CCOC(=O)c1ccc(OC(=O)CCCCCNC(=N)N)cc1,rep main protease,enzyme activity,,10 µM,3%
CC(=O)Nc1ccc(-c2cnc(/N=C\c3cc4ccccc4nc3Cl)s2)cc1,rep papain-like protease,enzyme activity,,10 µM,39%
CC(=O)Nc1ccc(C2NN=C(c3ccc(C(F)(F)F)cn3)N2)cc1 (stereo not drawn),rep main protease,enzyme activity,,20 µM,4.63%
C[C@@H]1O[C@@H](OC[C@H]2O[C@@H](OCCc3ccc(O)c(O)c3)[C@H](OC(=O)/C=C/c3ccc(O)c(O)c3)[C@@H](O)[C@@H]2O)[C@H](O)[C@H](O)[C@H]1O,rep main protease,enzyme activity,,10 µM,61.7%
Cc1cccn2c(=O)c3cc(C(=O)Nc4ccc(N(C)C)cc4)n(C)c3nc12,rep main protease,enzyme activity,,1 mM,64%
CC(C)C[C@H](NC(=O)OCc1ccccc1)C(=O)N(C)N(C#N)CCC(N)=O,rep main protease,"enzyme activity, fluorescence",,"50 µM, pH 7.2",100%
O=C(Nc1cccc(C(F)(F)F)c1)c1ccc([N+](=O)[O-])o1,rep main protease,enzyme activity,,20 µM,1.47%
COc1cc(C[C@@H](C)[C@@H](C)Cc2ccc(O)c(OC)c2)ccc1O,rep main protease,"enzyme activity, FRET",,8 µM,45%
NC(=S)NNc1ccc(S(N)(=O)=O)cc1,rep main protease,enzyme activity,,20 µM,42.1%
COc1ccc(OC)c2c1C(=O)C=CC2=O,rep main protease,enzyme activity,,10 µM,78.5%
O=C(O)c1cc(O)c2c(c1)[C@H]([C@H]1c3cc(C(=O)O)cc(O)c3C(=O)c3c(O[C@@H]4O[C@H](CO)[C@@H](O)[C@H](O)[C@H]4O)cccc31)c1cccc(O[C@@H]3O[C@H](CO)[C@@H](O)[C@H](O)[C@H]3O)c1C2=O,rep main protease,enzyme activity,,20 µM,100%
CCC(CC)COC(=O)[C@H](C)N[P@](=O)(OC[C@H]1O[C@@](C#N)(c2ccc3c(N)ncnn23)[C@H](O)[C@@H]1O)Oc1ccccc1,"Replicase polyprotein 1ab, polymerase (rep, Severe acute respiratory syndrome coronavirus 2, UniProt P0DTD1)",enzyme activity in cells,HEK-293T,10 µM,87%
COc1cc(O)cc(/C=C/c2ccc(O)cc2)c1,rep main protease,enzyme activity,,20 µM,38.1%
COCOc1cc(C)cc2c1C(=O)C=CC2=O,rep main protease,enzyme activity,,0.1 µM,3%
CN1CCc2cccc3c2[C@H]1Cc1ccc(O)c(O)c1-3,rep main protease,enzyme activity,,20 µM,-23%
COc1cc2ccc(=O)oc2cc1O,rep main protease,"enzyme activity, fluorescence",,"10 µM, pH 7.2",61%
O=c1c(O)c(-c2ccc(O)cc2)oc2cc(O)cc(O)c12,rep main protease,enzyme activity,,20 µM,12%
Cn1c(C(=O)Nc2ccc3c(c2)OCCO3)cc2c(=O)n3ccccc3nc21,rep main protease,enzyme activity,,1 mM,96%
CCC(=O)Oc1cccc2c1C(=O)C=CC2=O,rep main protease,enzyme activity,,1 µM,96.5%
CCc1cscc1C(=O)N1Cc2ccccc2C[C@H]1CNC(=O)c1cccc2[nH]ncc12,rep main protease,enzyme activity,,5 µM,10.8%
Cc1ccc(-n2cccc2)c(NC(=O)Nc2ccccc2C(F)(F)F)c1,rep main protease,enzyme activity,,20 µM,11.4%
Cn1c(C(=O)Nc2ccc(Cl)cc2)cc2c(=O)n3ccccc3nc21,rep main protease,enzyme activity,,1 mM,72%
CCc1ccc(C2C(c3ccccc3)=C(O)C(=O)N2c2ccc(Cl)cc2)cc1 (stereo not drawn),rep main protease,enzyme activity,,20 µM,16.8%
Cc1cc(NC(=O)c2cc3c(=O)n4cccc(C)c4nc3n2C)ccc1Br,rep main protease,enzyme activity,,1 mM,82%
C[C@@H]1O[C@@H](O[C@@H]2[C@@H](O)[C@H](OCCc3ccc(O)c(O)c3)O[C@H](CO)[C@H]2OC(=O)/C=C/c2ccc(O)c(O)c2)[C@H](O)[C@H](O)[C@H]1O,rep main protease,enzyme activity,,10 µM,34.6%
O=C(Oc1cc([N+](=O)[O-])ccc1F)c1cccc2[nH]ccc12,rep main protease,"enzyme activity, fluorescence",,"10 µM, pH 7.2",2%
COc1cccc2c1C(=O)C(C(C)=O)=CC2=O,rep main protease,enzyme activity,,0.1 µM,35.2%
O=C(Oc1cncc(Cl)c1)c1ccc2[nH]c3c(c2c1)CCCC3,rep main protease,"enzyme activity, fluorescence",,"10 µM, pH 7.2",100%
O=C(/C=C/c1ccc(O)c(O)c1)O[C@@H]1C[C@](O)(C(=O)O)C[C@@H](O)[C@H]1O,rep papain-like protease,enzyme activity,,50 µM,12.5%
O=C1c2cccc(O)c2C(=O)c2c(O)cc(CO)cc21,rep main protease,enzyme activity,,10 µM,10.1%
O=C(O)Cc1ccc(O)c([N+](=O)[O-])c1,rep main protease,"enzyme activity, FRET",,"10 µM, 10 min",< 25%
O=C(O)[C@H]1O[C@@H](Oc2cc3oc(-c4ccc(O)cc4)cc(=O)c3c(O)c2O)[C@H](O)[C@@H](O)[C@@H]1O,rep main protease,enzyme activity,,10 µM,18.9%
Cc1ccc2nc(Cl)c(/C=N/c3cccc([N+](=O)[O-])c3)cc2c1,rep papain-like protease,enzyme activity,,10 µM,5.3%
Cc1nc(C(=O)N2CC[C@@H]([C@@H]3CCCN3C(=O)c3cc(O)c4ccoc4c3)C2)cc(=O)[nH]1,rep main protease,enzyme activity,,5 µM,12.2%
O=C(/C=C/c1ccc(O)c(O)c1)OC1CC(OC(=O)/C=C/c2ccc(O)c(O)c2)(C(=O)O)CC(O)C1O (stereo not drawn),rep papain-like protease,enzyme activity,,50 µM,14.4%
Cc1ccc(NC(=O)c2cc3c(=O)n4cccc(C)c4nc3n2C)cc1Cl,rep main protease,enzyme activity,,1 mM,75%
O=C(O)[C@H]1O[C@@H](Oc2cc3oc(-c4ccccc4)cc(=O)c3c(O)c2O)[C@H](O)[C@@H](O)[C@@H]1O,rep main protease,enzyme activity,,100 µM,97.6%
Cc1ccc2nc(Cl)c(/C=N/NC(=O)c3ccncc3)cc2c1,rep papain-like protease,enzyme activity,,100 µM,38.4%
C[C@]1(C(=O)NC[C@H](NC(=O)c2cncc3[nH]ccc23)c2ccc3ccccc3c2)CCNC1=O,rep main protease,enzyme activity,,5 µM,13.7%
COc1c(O)cc(O)c2c(=O)cc(-c3ccccc3)oc12,rep main protease,enzyme activity,,100 µM,3.6%
O=C(/C=C/c1ccc(O)c(O)c1)O[C@@H]1C[C@](O)(C(=O)O)C[C@@H](O)[C@H]1O,rep main protease,"enzyme activity, FRET",,"10 µM, 10 min",< 25%
N#CSc1cc(SC#N)c(N)nc1N,rep main protease,enzyme activity,,20 µM,98.8%
